Assay results published in PMC7658073 (Clinical Pharmacokinetics, 2020).

Tests used:
[1] = Phase I DDI study with digoxin; type: in vivo, human; settings: with digoxin 0.375 mg QD vs vericiguat 10 mg alone, fed
[2] = molecular target: T1, organic cation transporter 1 (Homo sapiens, UniProt O15245); assay: Substrate properties towards OCT1; type: in vitro ADME
T1 sequence (O15245 1-554): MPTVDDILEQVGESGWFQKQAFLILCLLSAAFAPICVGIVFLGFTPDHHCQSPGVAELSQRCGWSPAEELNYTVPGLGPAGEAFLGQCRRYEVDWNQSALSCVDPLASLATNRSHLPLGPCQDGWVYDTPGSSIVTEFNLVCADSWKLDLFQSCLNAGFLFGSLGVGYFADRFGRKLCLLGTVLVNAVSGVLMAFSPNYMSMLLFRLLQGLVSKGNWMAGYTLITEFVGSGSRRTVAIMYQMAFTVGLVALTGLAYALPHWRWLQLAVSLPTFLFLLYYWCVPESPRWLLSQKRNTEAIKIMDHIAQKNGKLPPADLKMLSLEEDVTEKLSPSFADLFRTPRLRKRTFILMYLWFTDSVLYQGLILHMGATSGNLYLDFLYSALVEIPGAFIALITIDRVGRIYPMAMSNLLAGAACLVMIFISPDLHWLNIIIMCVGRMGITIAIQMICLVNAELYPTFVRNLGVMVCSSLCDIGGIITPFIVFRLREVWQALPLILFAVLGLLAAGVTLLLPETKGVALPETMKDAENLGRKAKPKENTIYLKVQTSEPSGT

P-glycoprotein = P-glycoprotein (Homo sapiens, UniProt P08183); assay: Inhibitory potential towards P-gp; type: in vitro ADME
UGT2B4 = molecular target: T2, UGT2B4 (Homo sapiens, UniProt P06133); assay: Inhibitory potency towards UGT isoforms: UGT2B4; type: in vitro ADME
T2 sequence (P06133 24-528): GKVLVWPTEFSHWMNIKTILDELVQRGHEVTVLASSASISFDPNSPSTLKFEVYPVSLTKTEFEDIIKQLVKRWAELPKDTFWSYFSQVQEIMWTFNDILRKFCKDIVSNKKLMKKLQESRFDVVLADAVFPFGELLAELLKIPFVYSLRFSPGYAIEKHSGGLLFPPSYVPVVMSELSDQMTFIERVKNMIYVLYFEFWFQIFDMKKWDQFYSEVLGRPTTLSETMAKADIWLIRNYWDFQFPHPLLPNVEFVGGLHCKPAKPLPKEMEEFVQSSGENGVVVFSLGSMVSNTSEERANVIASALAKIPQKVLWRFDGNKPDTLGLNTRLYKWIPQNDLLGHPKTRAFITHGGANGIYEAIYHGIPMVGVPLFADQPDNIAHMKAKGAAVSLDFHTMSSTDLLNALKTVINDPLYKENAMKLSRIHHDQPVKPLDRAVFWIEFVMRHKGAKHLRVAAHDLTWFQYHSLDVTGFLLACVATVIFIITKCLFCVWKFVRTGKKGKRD

UGT1A9 = molecular target: T3, UGT1A9 (Homo sapiens, UniProt O60656); assay: Inhibitory potency towards UGT isoforms: UGT1A9; type: in vitro ADME
T3 sequence (O60656 26-530): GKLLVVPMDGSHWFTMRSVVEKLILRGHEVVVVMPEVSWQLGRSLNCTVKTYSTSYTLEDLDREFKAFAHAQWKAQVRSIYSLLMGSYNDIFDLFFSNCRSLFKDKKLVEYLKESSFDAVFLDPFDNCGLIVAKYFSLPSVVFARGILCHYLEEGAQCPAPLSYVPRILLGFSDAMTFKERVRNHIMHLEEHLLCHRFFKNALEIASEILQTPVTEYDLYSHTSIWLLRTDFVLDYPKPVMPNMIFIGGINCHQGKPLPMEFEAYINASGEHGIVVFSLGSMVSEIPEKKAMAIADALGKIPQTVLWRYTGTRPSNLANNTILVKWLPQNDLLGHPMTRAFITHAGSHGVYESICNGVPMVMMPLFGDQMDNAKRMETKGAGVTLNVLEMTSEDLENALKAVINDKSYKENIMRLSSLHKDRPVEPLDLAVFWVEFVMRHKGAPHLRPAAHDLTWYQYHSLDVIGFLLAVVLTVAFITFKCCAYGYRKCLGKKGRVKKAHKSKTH

OATP1B1 = molecular target: T4, OATP1B1 (Homo sapiens, UniProt Q9Y6L6); assay: Inhibitory potency towards OATP1B1; type: in vitro ADME
T4 sequence (Q9Y6L6 1-691): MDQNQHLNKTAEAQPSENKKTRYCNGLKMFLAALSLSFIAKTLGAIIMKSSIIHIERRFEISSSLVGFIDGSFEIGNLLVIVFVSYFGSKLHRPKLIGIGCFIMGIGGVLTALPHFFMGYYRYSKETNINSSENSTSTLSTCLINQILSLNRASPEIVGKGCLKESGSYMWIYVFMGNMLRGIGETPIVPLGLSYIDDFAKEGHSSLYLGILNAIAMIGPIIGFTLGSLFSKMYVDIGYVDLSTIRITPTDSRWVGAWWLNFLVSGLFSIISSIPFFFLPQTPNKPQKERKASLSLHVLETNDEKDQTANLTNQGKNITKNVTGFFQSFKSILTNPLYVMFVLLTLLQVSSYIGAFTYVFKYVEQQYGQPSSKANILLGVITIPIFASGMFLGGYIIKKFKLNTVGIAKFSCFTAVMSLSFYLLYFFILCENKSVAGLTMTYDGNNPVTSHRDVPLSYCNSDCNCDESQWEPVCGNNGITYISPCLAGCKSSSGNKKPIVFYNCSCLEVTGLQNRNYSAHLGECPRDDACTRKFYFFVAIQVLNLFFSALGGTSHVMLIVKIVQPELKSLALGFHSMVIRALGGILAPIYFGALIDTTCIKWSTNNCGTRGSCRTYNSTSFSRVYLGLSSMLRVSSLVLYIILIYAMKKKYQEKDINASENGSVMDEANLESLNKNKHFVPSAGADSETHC

[3] = All phase I studies in healthy volunteers; type: in vivo, human
Procedure, shortened: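 Healthy male volunteers, excluding regular medication, interacting foods/beverages or supplements, and non-adherence to smoking rules. All study drugs given orally. Tolerability recorded as treatment-emergent adverse events. Non-compartmental PK: AUC0–∞ by linear-log trapezoid plus extrapolation from the terminal log-linear slope; Cmax and trough read directly. Log-transformed parameters compared by ANOVA to give geometric mean ratios with 90% CIs.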

Chain of P-glycoprotein (P08183 whole entry, canonical isoform): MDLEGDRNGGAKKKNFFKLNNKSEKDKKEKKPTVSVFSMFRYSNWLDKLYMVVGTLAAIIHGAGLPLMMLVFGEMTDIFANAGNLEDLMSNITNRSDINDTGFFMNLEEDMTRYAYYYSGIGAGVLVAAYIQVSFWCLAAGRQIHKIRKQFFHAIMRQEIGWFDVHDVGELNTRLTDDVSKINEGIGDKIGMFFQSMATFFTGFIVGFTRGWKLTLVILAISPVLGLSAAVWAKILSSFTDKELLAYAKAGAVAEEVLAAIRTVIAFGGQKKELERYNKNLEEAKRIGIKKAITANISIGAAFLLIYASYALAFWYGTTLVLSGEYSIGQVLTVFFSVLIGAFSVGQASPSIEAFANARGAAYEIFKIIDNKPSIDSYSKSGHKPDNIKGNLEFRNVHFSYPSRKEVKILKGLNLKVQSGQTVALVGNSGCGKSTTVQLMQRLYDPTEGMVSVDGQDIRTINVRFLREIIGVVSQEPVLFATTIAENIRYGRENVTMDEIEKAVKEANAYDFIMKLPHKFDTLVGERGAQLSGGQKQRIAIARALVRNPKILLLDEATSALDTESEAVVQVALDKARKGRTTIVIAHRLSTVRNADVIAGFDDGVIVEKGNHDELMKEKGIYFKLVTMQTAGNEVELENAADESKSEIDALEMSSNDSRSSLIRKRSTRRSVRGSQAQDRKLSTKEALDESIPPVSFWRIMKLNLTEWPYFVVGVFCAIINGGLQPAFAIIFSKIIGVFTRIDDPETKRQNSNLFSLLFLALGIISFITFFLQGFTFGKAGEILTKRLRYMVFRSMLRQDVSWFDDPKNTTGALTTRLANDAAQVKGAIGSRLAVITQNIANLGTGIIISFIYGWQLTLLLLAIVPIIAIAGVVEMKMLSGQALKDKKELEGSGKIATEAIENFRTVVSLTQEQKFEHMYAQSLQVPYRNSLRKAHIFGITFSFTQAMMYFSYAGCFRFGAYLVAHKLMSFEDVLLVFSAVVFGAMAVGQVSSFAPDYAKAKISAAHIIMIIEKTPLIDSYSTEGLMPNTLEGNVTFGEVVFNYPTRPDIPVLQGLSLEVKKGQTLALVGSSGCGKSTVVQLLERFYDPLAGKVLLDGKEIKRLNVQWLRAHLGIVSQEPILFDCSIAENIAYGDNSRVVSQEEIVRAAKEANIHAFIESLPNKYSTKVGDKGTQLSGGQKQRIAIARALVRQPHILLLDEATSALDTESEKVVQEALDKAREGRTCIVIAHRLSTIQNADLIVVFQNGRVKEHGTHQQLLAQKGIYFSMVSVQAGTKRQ

AUC of vericiguat, point estimate of treatment ratio [1]: 0.980
Cmax of vericiguat, point estimate of treatment ratio [1]: 1.009
Substrate of organic cation transporter 1 [2]: not a substrate
IC50 (P-glycoprotein): > 100 µM
IC50 (UGT2B4): > 50 µM
IC50 (UGT1A9): 10.6 µM
Ki (UGT1A9): 6.6 µM
IC50 (OATP1B1): ~16 µM
Changes in vericiguat exposure in the phase I DDI studies ([3]; all ten DDI studies): ≤ 30%
Structure (SMILES): COC(=O)Nc1c(N)nc(-c2nn(Cc3ccccc3F)c3ncc(F)cc23)nc1N [Vericiguat]
Tolerability ([3]; healthy volunteers, all phase I studies): generally well tolerated
